# Laboratory results from ChEMBL document CHEMBL1142960, “Synthesis and structure-activity relationships for 2,4-dinitrobenzamide-5-mustards as prodrugs for the Escherichia coli nfsB nitroreductase in gene therapy” (J Med Chem, 2007).
# What was measured:
# [1] = Toxicity in ip dosed CD1 nude mouse in DMSO; format: organism-based; settings: in vivo
# Summary of the method: (§1)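 Maximum tolerated dose (MTD) determined in CD-1 nude mice after a single i.p. injection of prodrug, given in the vehicle named in each line.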
# V79 [2] = test: Clonogenic survival ratio of 3% V79 NTRpuro cells to 97% V79 NTRoua cells in co-culture; format: functional, Cricetulus griseus
# Summary of the method: (§2)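 Multicellular layer cocultures of 3% V79-NTRpuro activators and 97% V79oua NTR-ve targets (ouabain-resistant), exposed to prodrug for 5 h. MCLs were then trypsin-dissociated and plated in ouabain or puromycin selective media for clonogenic survival. C10 (10% survival) interpolated for activators and targets; AC/TC ratio derived. Mean with SEM or range over independent experiments.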
# V79 [3] = test: Clonogenic survival of V79 NTRoua cells after 5 hrs by MCL assay; format: functional, Cricetulus griseus
# [4] = Antiproliferative activity against human Skov3 NTRneo cells after 18 hrs; format: functional, cell-based; settings: SK-OV-3, 18 h
# [5] = Selectivity ratio of IC50 for Skov3 NTR-ve cells to IC50 for Skov3 NTRneo cells; format: functional, Homo sapiens
# EMT6 [6] = test: Antiproliferative activity against mouse EMT6 NTRpuro cells after 18 hrs; format: functional, cell-based; settings: EMT6, 18 h
# WiDr [7] = test: Antitumor activity against mixed human 10% WiDr NTRneo/ 90% WiDr tumor cells injected in CD1 nude mouse assessed as growth delay at 1780 umol/kg, ip in DMSO; format: functional
# Summary of the method: (§3)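 WiDr-NTRneo tumours (100% NTR+ve, or 1:9 NTR+ve:NTR-ve mixtures) in CD-1 nude mice, given a single i.p. dose at MTD. Read-out is median growth delay to 15 mm mean diameter, plus tumours not palpable 100 days after treatment. Aziridine given at 200 µmol/kg as positive control in every experiment.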
# V79 [8] = test: Antiproliferative activity against chinese hamster wild-type V79 NTR-ve cells after 18 hrs; format: functional, cell-based; settings: Cricetulus griseus, V79, 18 h
# V79 [9] = test: Clonogenic survival of 97% V79 NTRoua cells in co-cultures with 3% V79 NTRpuro cells after 5 hrs by MCL assay; format: functional, Cricetulus griseus; summary of the method: as §2
# [10] = Stability in alpha MEM at 37 degC after 24 hrs; format: physicochemical; settings: read-out: Stability
# Summary of the method: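 Percent parent compound remaining, by HPLC, after holding in α-MEM with 5% fetal calf serum at 37 °C for 24 h.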
# EMT6 [11] = test: Selectivity ratio of IC50 for EMT6 NTR-ve cells to IC50 forEMT6 NTRpuro cells; format: functional, Mus musculus
# WiDr [12] = test: Antiproliferative activity against human WiDr NTRneo cells after 18 hrs; format: functional, cell-based
# WiDr [13] = test: Antitumor activity against human 100% WiDr NTRneo tumor cells injected in CD1 nude mouse assessed as growth delay at 1780 umol/kg, ip in DMSO; format: functional; summary of the method: as §3
# [14] = Antiproliferative activity against human wild type Skov3 NTR-ve cells after 18 hrs; format: functional, cell-based
# EMT6 [15] = test: Antiproliferative activity against mouse wild type EMT6 NTR-ve cells after 18 hrs; format: functional, cell-based; settings: EMT6, 18 h
# WiDr [16] = test: Antiproliferative activity against human wild type WiDr NTR-ve cells after 18 hrs; format: functional, cell-based
# WiDr [17] = test: Selectivity ratio of IC50 for WiDr NTR-ve cells to IC50 for WiDr NTRneo cells; format: functional, Homo sapiens
# V79 [18] = test: Antiproliferative activity against chinese hamster V79 NTRpuro cells after 18 hrs; format: functional, cell-based; settings: Cricetulus griseus, V79, 18 h
# V79 [19] = test: Selectivity ratio of IC50 for V79 NTR-ve cells to IC50 for V79 NTRpuro cells; format: functional, Cricetulus griseus
# EMT6 [20] = test: Antitumor activity against mixed mouse EMT6/EMT6 NTRpuro cells injected in CD1 nude mouse assessed as cell kill at 1780 umol/kg, ip in DMSO after 18 hrs; format: functional
# [21] = Partition coefficient at pH 7.4 by shake-flask method; format: physicochemical; settings: octanol/water
# Summary of the method: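 Octanol-water partition coefficient by shake-flask at pH 7.4, reported with SEM.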
# V79 [22] = test: Clonogenic survival of 3% V79 NTRpuro cells in co-cultures with 97% V79 NTRoua after 5 hrs by MCL assay; format: functional, Cricetulus griseus; summary of the method: as §2
# [23] = Solubility in alpha MEM; format: physicochemical
# Summary of the method: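 Solubility (mM) in α-MEM with 5% fetal calf serum at ambient temperature, measured by HPLC.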
# EMT6 [24] = test: Antitumor activity against mixed mouse EMT6/EMT6 NTRpuro cells injected in CD1 nude mouse assessed as cell kill at 1000 umol/kg, ip in DMSO after 18 hrs; format: functional
# WiDr [25] = test: Antitumor activity against human 100% WiDr NTRneo tumor cells injected in CD1 nude mouse assessed as growth delay at 1000 umol/kg, ip in DMSO; format: functional; summary of the method: as §3
# WiDr [26] = test: Antitumor activity against mixed human 10% WiDr NTRneo/ 90% WiDr tumor cells injected in CD1 nude mouse assessed as growth delay at 1000 umol/kg, ip in DMSO; format: functional; summary of the method: as §3
# WiDr [27] = test: Antitumor activity against human 100% WiDr NTRneo tumor cells injected in CD1 nude mouse assessed as growth delay at 133 umol/kg, ip in DMSO/PEG; format: functional; summary of the method: as §3
# [28] = Toxicity in ip dosed CD1 nude mouse in DMSO/PEG; format: organism-based; settings: in vivo; summary of the method: as §1
# WiDr [29] = test: Antitumor activity against mixed human 10% WiDr NTRneo/ 90% WiDr tumor cells injected in CD1 nude mouse assessed as growth delay at 750 umol/kg, ip in DMSO; format: functional; summary of the method: as §3
# EMT6 [30] = test: Antitumor activity against mixed mouse EMT6/EMT6 NTRpuro cells injected in CD1 nude mouse assessed as cell kill at 133 umol/kg, ip in DMSO/PEG after 18 hrs; format: functional
SMILES,MTD [1] [µmol/kg],Ratio (V79 [2]),Activity (V79 [3]) [µM],IC50 [4] [µM],Ratio IC50 [5],IC50 (EMT6 [6]) [µM],IC50 (V79 [8]) [µM],Activity (V79 [9]) [µM],remaining at 24 h [10] [%],Ratio IC50 (EMT6 [11]),IC50 (WiDr [12]) [µM],IC50 [14] [µM],IC50 (EMT6 [15]) [µM],IC50 (WiDr [16]) [µM],Ratio IC50 (WiDr [17]),IC50 (V79 [18]) [µM],Ratio IC50 (V79 [19]),logD [21],Activity (V79 [22]) [µM],solubility [23] [µM],other results
CS(=O)(=O)OCCN(CCBr)c1cc(C(N)=O)c([N+](=O)[O-])cc1[N+](=O)[O-],1780,0.2,>250,0.19,715,0.05,133,10,71,1510,0.22,135,76,80,387,0.11,1260,0.49,2,230,Activity (WiDr [7]): 26 days; Activity (WiDr [13]): >82 days; LCK (EMT6 [20]): >3.61
CS(=O)(=O)OCCN(CCCl)c1cc(C(N)=O)c([N+](=O)[O-])cc1[N+](=O)[O-],1000,0.16,>1000,0.78,697,0.3,504,33,,942,0.7,522,211,246,442,0.55,1060,0.42,5.3,,LCK (EMT6 [24]): >3.82; Activity (WiDr [25]): >80 days; Activity (WiDr [26]): 38 days
CS(=O)(=O)c1cc([N+](=O)[O-])c(C(N)=O)cc1N(CCBr)CCBr,750,,>100,0.4,265,0.09,80,16,63,490,0.58,86,39,37,74,0.16,508,1.02,5.5,70,Activity (WiDr [27]): >83 days; MTD [28]: 133 µmol/kg; Activity (WiDr [29]): 36 days; LCK (EMT6 [30]): 2.24
